Compound activity deposited in PubChem by several laboratories.
APJ antag – APJ receptor antagonism. inhibition, % at 20 µM. P35414. hit rate 0.32% among 330,000. AID 2521. CHO-K1 APJ beta-arrestin complementation, luminescence;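 active means inhibition above about 40% at 20 µM, limit read from the data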;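 further: cells challenged with 10 nM apelin-13 agonist together with compound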
m5-HT2A agonist – mouse HTR2A agonism via beta-arrestin recruitment; P35363; CHO-K1 mHTR2A beta-arrestin complementation, luminescence; percent of 30 µM serotonin response; hit rate 0.66% among 360,000; activation, % at 7.6 µM;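 active means activation above a run cutoff, the mean activation of all tested compounds plus 3 SD, cut at about 14% in these data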
Target sequence (P35363 whole entry, looked up): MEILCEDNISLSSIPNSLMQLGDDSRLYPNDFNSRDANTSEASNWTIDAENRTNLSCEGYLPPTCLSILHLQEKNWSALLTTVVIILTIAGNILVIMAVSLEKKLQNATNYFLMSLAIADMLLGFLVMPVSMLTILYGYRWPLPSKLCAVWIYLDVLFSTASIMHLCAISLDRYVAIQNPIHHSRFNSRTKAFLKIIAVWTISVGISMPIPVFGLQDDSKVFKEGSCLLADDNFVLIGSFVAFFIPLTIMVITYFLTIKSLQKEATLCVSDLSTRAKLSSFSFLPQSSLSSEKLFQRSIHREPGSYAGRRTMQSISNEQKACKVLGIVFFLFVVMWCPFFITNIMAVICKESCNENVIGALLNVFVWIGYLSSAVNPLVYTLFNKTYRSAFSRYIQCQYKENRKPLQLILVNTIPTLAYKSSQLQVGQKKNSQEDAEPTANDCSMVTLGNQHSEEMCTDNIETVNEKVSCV
CXCR6 block – CXCR6 (human) receptor inhibition; CHO-K1 PathHunter CXCR6 beta-arrestin, luminescence; inhibition, % at 20 µM; hit rate 0.36% among 360,000; AID 602244; in the data active means inhibition above about 34%, passing the limit was not always enough;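 further: antagonist mode with CXCL16 agonist at 10 nM final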
CCR6 antagonist – CCR6 (human) receptor antagonism | CHO-K1 CCR6 PathHunter beta-arrestin, luminescence, CCL20-stimulated | inhibition, % at 20 µM | hit rate 0.49% among 340,000 | AID 493098;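 active means compounds whose inhibition of the agonist-driven luminescence signal at 20 µM reaches about 50%, limit read from the data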;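 further: cells stimulated with CCL20 at 14 nM final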
APJ agonist – agonists of human APJ apelin receptor; P35414; CHO-K1 APJ PathHunter beta-arrestin, luminescence; 0% DMSO wells, 100% apelin; activation, % at 20 µM; hit rate 0.11% among 330,000;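 active means activation more than six SD over the plate average, tested at 20 µM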
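Assay system – PathHunter CHO-K1 APJ (AGTRL-1) beta-arrestin reporter cells · Compound – one dose, 20 µM compound, 1% DMSO · Timing – compound 90 min 25 °C, reagent 1 h · Measured by – luminescence from split beta-galactosidase complementation, Galacton Star/Emerald II substrate · Measure – beta-arrestin recruitment to APJ as agonist activity, luminescent signal · Benchmarks – DMSO vs Apelin-13 10 nM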
EBI2 block – antagonists of human EBI2 receptor; hit rate 0.81% among 360,000; inhibition, % at 5 µM; AID 651636; EBI2 beta-arrestin recruitment, luminescence, 7a,25-OHC stimulated; in the data active means inhibition above about 38%;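 further: enzyme fragment complementation signal reports receptor beta-arrestin coupling in cells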
EBI2 conf – EBI2 (human) antagonism, single concentration confirmation | inhibition, % at 5 µM | hit rate 29% among 2,400 | shares compounds with EBI2 block | EBI2 beta-arrestin luminescence, 7a,25-OHC antagonism;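 active means inhibition of at least 50%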
EBI2 agonist – EBI2 agonism counter-screen. shares compounds with EBI2 block. EBI2-expressing cells, agonist mode, luminescence, 60 min; 0% vehicle, 100% 7α,25-dihydroxycholesterol control. activation, % at 5 µM. 2,400 tested, under 10 active. AID 652000;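 active means activation of at least 50%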
bGal cs – beta-galactosidase inhibition counter-screen. shares compounds with EBI2 block. purified beta-galactosidase, luminescent Galacton Star, 15 min. inhibition, % at 5 µM. hit rate 1% among 2,400;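 active means replicate-average signal at least 3 plate SD below neutral wells, shown as high inhibition, flagging enzyme-inhibiting false positives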;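 further: higher means stronger loss of beta-gal luminescence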
Large screens that a line does not name were inactive (follow-up assays come after a bar, where shown). Sampled rows, rich in hits. Any-hit rate of the full collection: about 2.2%.

COc1ccc2[nH]c(=O)c(C(c3nnnn3C3CCCCC3)N3CCN(C)CC3)cc2c1 (stereo not given)	none
CC(=O)N1CCC(C(=O)N2c3ccccc3N=C(c3ccc4c(c3)OCO4)C2C(=O)Nc2c(C)cccc2C)CC1 (stereo not given)	none (no result: APJ antag, CXCR6 block, CCR6 antagonist, APJ agonist)
COc1ccc(/C=N/NC(N)=S)cc1OC(=O)c1cccc2ccccc12	EBI2 block 56 | EBI2 conf inactive | EBI2 agonist inactive | bGal cs inactive
COc1ccc(-c2c(C(=O)c3ccc(Br)cc3)[nH]c(N)c2C(=O)c2ccccc2)cc1OC	none (no result: APJ antag, CCR6 antagonist, APJ agonist)
O=C(NCCc1ccccc1)C1CCC(Cn2c(=O)c3ccccc3n(Cc3cccc(F)c3)c2=O)CC1 (stereo not given)	EBI2 block 61.1 | EBI2 conf inactive | EBI2 agonist inactive | bGal cs inactive
COc1ccc(NC(=O)C2(C)Cc3c(-c4ccc(N(C)C)cc4)ccnc3O2)cn1 (stereo not given)	none (no result: APJ antag, CCR6 antagonist, APJ agonist)
CSc1ccc(/C=C/C(=O)c2ccc(NC(=O)C(C)C)cc2)cc1	EBI2 block 74.9 | EBI2 conf 65.8 | EBI2 agonist inactive | bGal cs inactive
COc1ccc2cc(C(=O)N3CCN(c4cccc(C)c4C)CC3)[nH]c2c1	EBI2 block 84.5 | EBI2 conf 56.7 | EBI2 agonist inactive | bGal cs inactive
COc1ccc(/C=N/NC(=O)CCN2CCN(c3ccccc3)CC2)c(OC)c1OC	none
COc1ccc2c(CC(=O)N(C)CC3COc4ccccc4O3)coc2c1 (stereo not given)	none
CCCCCCCCN1C(=O)[C@H](CC(=O)N2CCN(C(=O)OCC)CC2)C[C@@]2(C(=O)OC)CC(C)(C)CC=C12	none (no result: APJ antag, CXCR6 block, CCR6 antagonist, APJ agonist)
COc1ccc(COC(=O)C2CCN(C(=O)c3ccc(Cl)cc3)CC2)cc1F	EBI2 block 49 | EBI2 conf inactive | EBI2 agonist inactive | bGal cs inactive
CCOc1ccccc1C(=O)N/N=C/c1cccc2cccnc12	none
C[C@@H](NC(=O)c1nc[nH]c1C(=O)N[C@H](C)c1ccccc1)c1ccccc1	none
CC(=C/c1ccco1)/C=N/NC(=O)CSc1nnc(SCc2ccc(C)cc2)s1	EBI2 block 59.3 | EBI2 conf inactive | EBI2 agonist inactive | bGal cs inactive
COc1ccccc1OCC(=O)N/N=C(\C)c1ccc2ccccc2c1	none (no result: APJ antag, CCR6 antagonist, APJ agonist)
Cc1ccc(SCC2(O)CCN(S(=O)(=O)c3ccc(Cl)cc3)CC2)cc1	none
Cc1c(C(=O)NCc2cccc(C(F)(F)F)c2)sc(=O)n1Cc1cccc(F)c1	none (no result: APJ antag, CCR6 antagonist, APJ agonist)
CCOC(=O)c1ccc(NC(=O)c2nc(SC)ncc2Cl)cc1	none
CN1CCC(N(C)S(=O)(=O)c2ccc(NC(=O)COc3ccc(F)cc3)cc2)CC1	none
O=C1CCN(Cc2ccccc2)C=C1c1ccc(Br)cc1	EBI2 block 84 | EBI2 conf 67 | EBI2 agonist inactive | bGal cs inactive
C=CCn1c(C)c(C(C)=O)c(N2CCN(C(c3ccccc3)c3ccccc3)CC2)nc1=S	EBI2 block 54 | EBI2 conf inactive | EBI2 agonist inactive | bGal cs inactive
CCc1nc2ccc(C(=O)NCCOc3ccc(OC)cc3)cn2c1N(C)Cc1ccc(N(C)C)cc1	EBI2 block 49 (no result: APJ antag, CCR6 antagonist, APJ agonist) | EBI2 conf inactive | EBI2 agonist inactive | bGal cs inactive
COc1ccccc1N1CCN(C(=S)NC(=O)/C=C/c2ccc(F)cc2)CC1	EBI2 block 53.7 | EBI2 conf inactive | EBI2 agonist inactive | bGal cs inactive
O=C1c2ccccc2C(=O)N1CCc1ccccn1	none
COc1cc(C#Cc2c(-c3cncn3C)n(C)c3ccc(-c4cc(OC)c(OC)c(OC)c4)cc23)cc(OC)c1	EBI2 block 49.6 | EBI2 conf inactive | EBI2 agonist inactive | bGal cs inactive
COc1ccc(CCN2C(=O)C(Oc3ccccc3C)C2c2ccc3c(c2)OCO3)cc1OC (stereo not given)	none
Cc1c(Cl)cccc1NC(=S)NCc1ccc(F)cc1	none
COc1ccc(S(=O)(=O)N(C)C[C@@H]2OCCCC[C@H](C)Oc3ccc(NC(=O)Nc4ccc(C(F)(F)F)cc4)cc3C(=O)N([C@H](C)CO)C[C@H]2C)cc1	none (no result: APJ antag, CCR6 antagonist, APJ agonist)
COc1ccc(CC(=O)N2CCC(c3ccccc3)C2)cc1 (stereo not given)	EBI2 block 48 | EBI2 conf inactive | EBI2 agonist inactive | bGal cs inactive
COC(=O)c1ccc(C2C(Oc3ccc(OC)cc3)C(=O)N2CCc2ccc(F)cc2)cc1 (stereo not given)	EBI2 block 42.2 | EBI2 conf inactive | EBI2 agonist inactive | bGal cs inactive
Nc1nc(Cl)cc(N2CCC(c3cc(-c4ccc(Cl)cc4Cl)n[nH]3)CC2)n1	EBI2 block 45 | EBI2 conf inactive | EBI2 agonist inactive | bGal cs inactive
COc1ccc(-c2cn(Cc3ccc(C(=O)NCc4ccc(C)cc4)cc3)c(C(C)N)n2)cc1 (stereo not given)	EBI2 block 54 | EBI2 conf inactive | EBI2 agonist inactive | bGal cs inactive
C=CCN1C(=O)/C(=C2/Sc3ccccc3N2CC)SC1=S	none
COc1cc(/C=C/C=C2/CC/C(=C/C=C/c3ccc(O)c(OC)c3)C2=O)ccc1O	none (no result: APJ antag, APJ agonist)
COc1ccc(/C=C/C(=O)NC(=S)Nc2cc3oc4ccccc4c3cc2OC)cc1	EBI2 block 65 | EBI2 conf inactive | EBI2 agonist inactive | bGal cs inactive
Cc1ccc(CONC(=O)c2ccc(OC(F)F)cc2)cc1	EBI2 block 78 | EBI2 conf 71 | EBI2 agonist inactive | bGal cs inactive
O=C(/C=C/c1ccc(Br)cc1)NC(=S)N1CCOCC1	EBI2 block 64.2 | EBI2 conf inactive | EBI2 agonist inactive | bGal cs inactive
COc1ccc(CCNC(=O)c2ccc([N+](=O)[O-])cc2)cc1	none
CCOC(=O)C1(C)CCCCCN1C(=O)c1ccc(SC(F)(F)F)cc1 (stereo not given)	none (no result: APJ antag, CCR6 antagonist, APJ agonist)
Cc1cccc(OCC(=O)N2CCN(C(=O)COc3ccc(Cl)cc3)CC2)c1	EBI2 block 84 | EBI2 conf 50 | EBI2 agonist inactive | bGal cs inactive
Clc1ccc(-c2nnc(CSc3nnc(-c4cccs4)n3Cc3ccccc3)o2)cc1	EBI2 block 88 | EBI2 conf 60 | EBI2 agonist inactive | bGal cs inactive
COc1ccc(-c2[nH][nH]c(=O)c2NC(=O)c2ccccn2)cc1	none (no result: APJ antag, CCR6 antagonist, APJ agonist)
Cc1ccc(S(=O)(=O)N2CC3C(=O)C[C@@H](c4ccccc4)N(S(=O)(=O)c4cccc(Cl)c4)C3CC2c2ccccc2)cc1 (stereo not given in full)	none (no result: APJ antag, CXCR6 block, CCR6 antagonist, APJ agonist)
Cc1ccc(OCc2nnnn2-c2ccccc2)cc1	EBI2 block 51 | EBI2 conf inactive | EBI2 agonist inactive | bGal cs inactive
